This passage reports IC50 and Retention_time results from ChEMBL document CHEMBL3580618, “New trisubstituted 1,2,4-triazoles as ghrelin receptor antagonists” (Bioorg Med Chem Lett, 2015).

In data set [1] the target is T1, Growth hormone secretagogue receptor type 1 (Homo sapiens, UniProt Q92847). The experiment in a line: Antagonist activity at GHSR1a (unknown origin) assessed as inhibition of ghrelin-induced intracellular calcium mobilization. The format is functional, cell-based. An outline of the steps: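 GHS-R1a-expressing cells; [Ca2+]i mobilization read. Compounds failing to raise calcium above 10% of maximal response (100% = 10^-7 M ghrelin) at 10^-5 M were treated as antagonists. […] One experiment, mean points from quadruplicate measurements.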
T1 sequence (Q92847 whole entry): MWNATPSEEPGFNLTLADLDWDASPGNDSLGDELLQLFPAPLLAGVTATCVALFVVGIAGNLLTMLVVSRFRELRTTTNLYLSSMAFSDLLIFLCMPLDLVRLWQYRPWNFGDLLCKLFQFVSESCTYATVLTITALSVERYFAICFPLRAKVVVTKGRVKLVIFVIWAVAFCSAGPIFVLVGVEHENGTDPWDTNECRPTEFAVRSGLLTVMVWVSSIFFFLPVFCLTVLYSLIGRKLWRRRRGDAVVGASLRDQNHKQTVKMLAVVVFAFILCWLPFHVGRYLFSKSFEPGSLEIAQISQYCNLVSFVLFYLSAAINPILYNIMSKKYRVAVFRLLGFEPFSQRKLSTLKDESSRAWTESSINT
On the technique in general: Calcium assays in cells follow changes in intracellular calcium, usually with a dye or a luminescent sensor.

Data set [2] addresses T1, Growth hormone secretagogue receptor type 1. Kind of data set: Displacement of 125I-[His9]-ghrelin from human GHSR1a expressed in LLC-PK1 cells by competitive binding assay. The format is cell-based.
Data set [3] is described as follows: Retention time of the compound by LC-MS analysis. The format is physicochemical.
A short description of data set [4]: Retention time of the compound by HPLC analysis. It counts as physicochemical.
The target in data set [5] is T1, Growth hormone secretagogue receptor type 1. The experiment in a line: Antagonist activity at human GSHR1a expressed in mouse LTK cells assessed as inhibition of ghrelin-induced reporter gene expression after 6 hrs by CRE/luciferase reporter gene assay. The format is functional, cell-based. A digest of the protocol:
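Mouse LTK cells stably expressing human GHS-R1a with luciferase reporter under CRE elements and CMV minimal promoter. Cells incubated 6 h with 1 µM rolipram, test compound at various concentrations and saturating ghrelin. Cells then lysed and bioluminescence read. % inhibition: ghrelin-treated cells = 0%, untreated cells = 100%. Quadruplicate points. IC50 from one experiment for weaker compounds, mean of at least two experiments for nanomolar ones.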
In general terms: In a reporter assay the amount or activity of a reporter protein is the signal.

The term IC50 denotes the concentration that inhibits the measured activity by half. With `COc1ccc(Cn2c(CCc3ccccc3)nnc2[C@@H](Cc2c[nH]c3ccccc23)NC(=O)c2nccc3ccccc23)cc1`, the IC50 was determined as 82 nM in data set [1], 150 nM in data set [2] and 73 nM in data set [5]. The Retention_time in data set [3] is reported as 1.85 min; in data set [4] it was 1.93 min.
`COc1ccc(Cn2c(CCc3ccccc3)nnc2[C@@H](Cc2c[nH]c3ccccc23)NC(=O)c2ccccn2)cc1`: the half-inhibitory concentration (IC50) amounted to 4.5 nM in data set [1] and 6 nM in data set [5].
For the compound `COc1ccc(Cn2c(CCc3ccccc3)nnc2[C@H](N)Cc2c[nH]c3ccccc23)cc1`, the IC50 in data set [2] is greater than 1000 nM.
As to `COc1ccc(Cn2c(CCc3ccccc3)nnc2[C@@H](Cc2c[nH]c3ccccc23)NC(=O)c2ccncc2)cc1`, the half-maximal inhibitory concentration (IC50) in data set [2] was 220 nM; in data set [5], 828 nM.
Consider `COc1ccc(Cn2c(CCc3ccccc3)nnc2[C@@H](Cc2c[nH]c3ccccc23)NC(=O)c2cccnc2)cc1`, for which the IC50 in data set [1] was 337 nM; in data set [2], 122 nM; in data set [5], 411 nM. The Retention_time in data set [3] worked out at 1.57 min; in data set [4] it was 1.61 min.
For `COc1ccc(Cn2c(CCc3ccccc3)nnc2[C@@H](Cc2c[nH]c3ccccc23)NC(=O)c2cncc(Br)c2)cc1`, in that order: 88 nM, 84 nM, 222 nM, 1.85 min and 1.85 min.
With `COc1ccc(Cn2c(CCc3ccccc3)nnc2[C@@H](Cc2c[nH]c3ccccc23)NC(=O)c2cccnc2Br)cc1`, the 50% inhibitory concentration (IC50) was determined as 510 nM in data set [1], 250 nM in data set [2] and 193 nM in data set [5]. For the same compound, the results for the Retention_time in data set [3] and in data set [4] were 1.66 min and 1.76 min, respectively.
On the same counts, the results for `COc1ccc(Cn2c(CCc3ccccc3)nnc2[C@@H](Cc2c[nH]c3ccccc23)NC(=O)c2ccc(Cl)nc2)cc1` are 1010 nM, 130 nM, 771 nM, 1.52 min and 1.8 min.
With `COc1ccc(Cn2c(CCc3ccccc3)nnc2[C@@H](Cc2c[nH]c3ccccc23)NC(=O)c2cccnc2N)cc1`, the IC50 turned out to be 671 nM in data set [1], 380 nM in data set [2] and 427 nM in data set [5]. The values for the Retention_time in data set [3] and in data set [4] were 1.35 min and 1.58 min, respectively.
Turning to `COc1ccc(Cn2c(CCc3ccccc3)nnc2[C@@H](Cc2c[nH]c3ccccc23)NC(=O)c2ncccc2F)cc1`, the 50% inhibitory concentration (IC50) in data set [1] was found to be 7 nM; in data set [2], 3 nM; in data set [5] it was 8.8 nM. The Retention_time in data set [3] stood at 1.67 min; in data set [4], 1.73 min.
With `COc1ccc(Cn2c(CCc3ccccc3)nnc2[C@@H](Cc2c[nH]c3ccccc23)NC(=O)c2cccc(F)n2)cc1`, the half-maximal inhibitory concentration (IC50) in data set [1] is 2.1 nM; in data set [2], 2 nM; in data set [5], 2.1 nM. The Retention_time in data set [3] is reported as 1.67 min; in data set [4], 1.84 min.
Turning to `COc1ccc(Cn2c(CCc3ccccc3)nnc2[C@@H](Cc2c[nH]c3ccccc23)NC(=O)c2ncc(F)cc2F)cc1`, the 50% inhibitory concentration (IC50) was 4.6 nM in data set [1], 4 nM in data set [2] and 2.8 nM in data set [5]. Also, the Retention_time in data set [3] came to 1.65 min; in data set [4], 1.82 min.
As to `COc1ccc(Cn2c(CCc3ccccc3)nnc2[C@@H](Cc2c[nH]c3ccccc23)NC(=O)c2cccc(C)n2)cc1`, the 50% inhibitory concentration (IC50) in data set [1] came out at 5.4 nM; in data set [2], 3.4 nM; in data set [5] it was 7.5 nM. Besides, the Retention_time was found to be 1.74 min in data set [3] and 1.82 min in data set [4].
On to `COc1ccc(Cn2c(CCc3ccccc3)nnc2[C@@H](Cc2c[nH]c3ccccc23)NC(=O)c2cccc(OC)n2)cc1`, for which the IC50 was determined as 7.8 nM in data set [1], 2 nM in data set [2] and 9 nM in data set [5]. Besides, the Retention_time in data set [3] was found to be 1.76 min; in data set [4] it was 1.86 min.
As to `COc1ccc(Cn2c(CCc3ccccc3)nnc2[C@@H](Cc2c[nH]c3ccccc23)NC(=O)c2cccc(N)n2)cc1`, the values for the half-inhibitory concentration (IC50) in data set [1], in data set [2] and in data set [5] were 25 nM, 6 nM and 21 nM, respectively. Also, the Retention_time in data set [3] is reported as 1.5 min; in data set [4], 1.55 min.
With `COc1ccc(Cn2c(CCc3ccccc3)nnc2[C@@H](Cc2c[nH]c3ccccc23)NC(=O)c2ncccc2O)cc1`, the IC50 was determined as 165 nM in data set [1], 240 nM in data set [2] and 108 nM in data set [5]. The Retention_time was 1.82 min in data set [3] and 1.86 min in data set [4].
For `COc1ccc(Cn2c(CCc3ccccc3)nnc2[C@@H](Cc2c[nH]c3ccccc23)NC(=O)c2cccc[n+]2[O-])cc1`, the IC50 in data set [1] came out at 112 nM; in data set [2], 42 nM; in data set [5] it was 79 nM. Also, the results for the Retention_time in data set [3] and in data set [4] were 1.59 min and 1.73 min, respectively.
With `COc1ccc(Cn2c(CCc3ccccc3)nnc2[C@@H](Cc2c[nH]c3ccccc23)NC(=O)c2ccc(N3CCCC3)cn2)cc1`, the results for the concentration for half-maximal inhibition (IC50) in data set [1], in data set [2] and in data set [5] were 2110 nM, 65 nM and 1210 nM, respectively. For the same compound, the values for the Retention_time in data set [3] and in data set [4] were 1.8 min and 1.76 min, respectively.
In the case of `COc1ccc(Cn2c(CCc3ccccc3)nnc2[C@@H](Cc2c[nH]c3ccccc23)NC(=O)c2ncccc2C(=O)c2ccccc2)cc1`, the IC50 was 230 nM in data set [1], 240 nM in data set [2] and 313 nM in data set [5]. For the same compound, the Retention_time in data set [3] turned out to be 1.83 min; in data set [4], 1.88 min.
As to `COc1ccc(Cn2c(CCc3ccccc3)nnc2[C@@H](Cc2c[nH]c3ccccc23)NC(=O)c2cc3ccccc3cn2)cc1`, the values for the IC50 in data set [1], in data set [2] and in data set [5] were 404 nM, 100 nM and 126 nM, respectively. The Retention_time in data set [3] turned out to be 1.87 min; in data set [4] it was 1.9 min.
